Experimental data collected from several papers.
Protocols differ between the studies behind these lines.

`CCCC[C@@H]1NC(=O)[C@H](Cc2ccc(O)cc2)NC(=O)[C@@H]2CCCN2C(=O)[C@H](CC(=O)O)NC(=O)[C@H](C)NC(=O)[C@H](Cc2ccccc2)NC(=O)[C@@H]2CSCCC(=O)N3CN(CN(C3)C(=O)CCSC[C@H](NC(C)=O)C(=O)N[C@@H](CC(C)(C)C)C(=O)N[C@@H](CCC(=O)O)C(=O)N[C@@H](CCC(=O)O)C(=O)N[C@H](CCCCNC(=O)CCc3cn(CCOCCOCCOCCOCCOCCC(=O)N[C@H]4CSCCC(=O)N5CN6CN(C5)C(=O)CCSC[C@H](NC(=O)[C@@H](CC(=O)O)NC(=O)[C@H](Cc5cccc7ccccc57)NC(=O)[C@@H]5CCCN5C4=O)C(=O)N[C@@H](CCSC)C(=O)N[C@@H](CCCCNC(=N)N)C(=O)N[C@@H](CC(=O)O)C(=O)N[C@@H](Cc4c[nH]c5ccccc45)C(=O)N[C@@H](CO)C(=O)N[C@@H]([C@@H](C)O)C(=O)N4CCC[C@H]4C(=O)N4C[C@H](O)C[C@H]4C(=O)N[C@@H](Cc4c[nH]c5ccccc45)C(=O)N[C@H](C(N)=O)CSCCC6=O)nn3)C(=O)N3CCC[C@H]3C(=O)N[C@@H](Cc3ccc(O)cc3)C(=O)N2)C(=O)CCSC[C@@H](C(N)=O)NC1=O` gave a half-life of 1.7 h (rat, plasma; intravenous, 2 mg/kg).
With `CC(C)C[C@@H]1NC(=O)[C@H](CC(=O)O)NC(=O)[C@H](Cc2ccccc2)NC(=O)[C@H](Cc2c[nH]cn2)NC(=O)[C@H]([C@@H](C)O)NC(=O)[C@H](Cc2ccccc2)NC(=O)[C@@H](NC(=O)[C@H](C)NC(=O)COCCOCCNC(=O)COCCOCCNC(=O)CC[C@H](NC(=O)CCCCCCCCCCCCCCCCC(=O)O)C(=O)O)CSSC[C@@H](C(=O)O)NC(=O)[C@H](Cc2ccccc2)NC(=O)[C@@H]2CCCN2C(=O)[C@H](Cc2c[nH]c3ccccc23)NC(=O)[C@H](CC(C)C)NC1=O` the half-life was 4.17 h (male Sprague-Dawley rat, plasma; intravenous).
For `Cn1cnc(Cn2c(=O)[nH]/c(=N\c3cc4cn(C)nc4cc3Cl)n(Cc3cc(F)c(F)cc3F)c2=O)n1`, the half-life was 3.29 h (male Sprague-Dawley rat, plasma; intravenous, 5 mg/kg).
For `CCCC[C@@H]1NC(=O)[C@H](Cc2ccc(O)cc2)NC(=O)[C@@H]2CCCN2C(=O)[C@H](CC(=O)O)NC(=O)[C@H](C)NC(=O)[C@H](Cc2ccccc2)NC(=O)[C@@H]2CSCCC(=O)N3CN(CN(C3)C(=O)CCSC[C@H](NC(C)=O)C(=O)N[C@@H](CC(C)(C)C)C(=O)N3CCC[C@H]3C(=O)N[C@@H](CCC(=O)O)C(=O)N[C@H](CCCCNC(=O)CCc3cn(CCOCCOCCOCCN(CCOCCOCCOCCC(=O)N[C@H]4CSCCC(=O)N5CN6CN(C5)C(=O)CCSC[C@H](NC(=O)[C@@H](CC(=O)O)NC(=O)[C@H](Cc5cccc7ccccc57)NC(=O)[C@@H]5CCCN5C4=O)C(=O)N[C@@H](CCSC)C(=O)N[C@@H](CCCCNC(=N)N)C(=O)N[C@@H](CC(=O)O)C(=O)N[C@@H](Cc4c[nH]c5ccccc45)C(=O)N[C@@H](CO)C(=O)N[C@@H]([C@@H](C)O)C(=O)N4CCC[C@H]4C(=O)N4C[C@H](O)C[C@H]4C(=O)N[C@@H](Cc4c[nH]c5ccccc45)C(=O)N[C@H](C(N)=O)CSCCC6=O)CCOCCOCCOCCn4cc(CCC(=O)NCCCC[C@H]5NC(=O)[C@H](CCC(=O)O)NC(=O)[C@@H]6CCCN6C(=O)[C@H](CC(C)(C)C)NC(=O)[C@@H](NC(C)=O)CSCCC(=O)N6CN7CN(C6)C(=O)CCSC[C@H](NC(=O)[C@H](Cc6ccc(O)cc6)NC(=O)[C@@H]6CCCN6C5=O)C(=O)N[C@@H](Cc5ccccc5)C(=O)N[C@@H](C)C(=O)N[C@@H](CC(=O)O)C(=O)N5CCC[C@H]5C(=O)N[C@@H](Cc5ccc(O)cc5)C(=O)N[C@@H](CCCC)C(=O)N[C@H](C(N)=O)CSCCC7=O)nn4)nn3)C(=O)N3CCC[C@H]3C(=O)N[C@@H](Cc3ccc(O)cc3)C(=O)N2)C(=O)CCSC[C@@H](C(N)=O)NC1=O`, the half-life was 3.1 h (rat, plasma; intravenous, 2 mg/kg).
`Cl.Cl.O=C(CCN1CCCCC1)c1ccc(-c2ccc(C(=O)CCN3CCCCC3)cc2)cc1` has a half-life of 7.54 h (Sprague-Dawley rat, plasma; oral, 50 mg/kg).
`CCCCCn1nc(C(=O)Nc2cccc3ccccc23)c2ccccc21` has a half-life of 5.4 h (male Long-Evans rat, plasma; intraperitoneal, 3 mg/kg).
For `[2H]C([2H])(c1cc(F)c(F)cc1F)n1c(=O)n(Cc2ncn(C)n2)c(=O)[nH]/c1=N\c1cc2cn(C)nc2cc1Cl`, the half-life was 3.37 h (male Sprague-Dawley rat, plasma; intravenous, 5 mg/kg).
The half-life of `N=c1c2c(-c3ccccc3)c(-c3ccccc3)n(Cc3ccccc3)c2ncn1[C@H]1CC[C@H](O)CC1` is reported as 8.9 h (male Sprague-Dawley rat, plasma; intravenous, 2 mg/kg, single dose).
`[2H]C([2H])([2H])n1cc2cc(Nc3nc(=O)n(Cc4ncn(C)n4)c(=O)n3Cc3cc(F)c(F)cc3F)c(Cl)cc2n1` gave a half-life of 3.68 h (male Sprague-Dawley rat, plasma; intravenous, 5 mg/kg).
The half-life of `COC(=O)C(NC(=O)c1cn(CCCCCF)c2ccccc12)C(C)(C)C` (stereo not shown) is reported as 6.89 h (male Sprague-Dawley rat, plasma; subcutaneous, 50 µg/kg).
For `CN1CCN(Cc2ccc(NC(=O)c3cncc(C#Cc4cnc(N)c5ncccc45)c3)cc2C(F)(F)F)CC1`, the half-life was 3.4 h (rat, plasma; intravenous, 2 mg/kg).
`O=C(Nc1cccnn1)N1CCN([C@@H]2CCOc3cc(C(F)(F)F)ccc32)CC1` gave a half-life of 5.5 h (male Sprague-Dawley rat, plasma; oral, 1 mg/kg).
With `CC(=O)N[C@@H](C)C(=O)N[C@H]1CSSC[C@@H](C(=O)O)NC(=O)[C@H](Cc2ccccc2)NC(=O)[C@@H]2CCCN2C(=O)[C@H](Cc2c[nH]c3ccccc23)NC(=O)[C@H](CC(C)C)NC(=O)[C@H](CC(C)C)NC(=O)[C@H](CC(=O)O)NC(=O)[C@H](Cc2ccccc2)NC(=O)[C@H](Cc2c[nH]cn2)NC(=O)[C@H]([C@@H](C)O)NC(=O)[C@H](Cc2ccccc2)NC1=O` the half-life was 0.0303 h (male Sprague-Dawley rat, plasma; intravenous).
With `Cc1ncc(C)n2nc(/C=C/c3nc(N4CCCC4)cc(N4CCOCC4)n3)nc12` the half-life was 6 h (male Sprague-Dawley rat, plasma; oral, 0.3 mg/kg).
`COc1ccc2c3c1O[C@H]1C[C@@H](OC(=O)c4ccccc4)C=C[C@@]31CCN(C)C2` has a half-life of 1.95 h (rat, brain; intravenous, 5 mg/kg).
With `O=C([O-])C(=O)[O-].[NH-][C@@H]1CCCC[C@H]1[NH-].[Pt+4]` (relative stereo) the half-life was 1.53 h (rat, plasma; oral, 10 mg/kg).
